One data set concerns Gerbillinae. Kind of data set: Antidepressant activity in gerbil assessed as decrease in immobility time at 0.1 mg/kg, ip administered for 30 mins prior to testing measured for 6 mins by forced swimming test relative to vehicle-treated control. Format: functional, organism-based. More on the design: dose 0.1 mg/kg.
A short description of data set [1]: Drug uptake in gerbil serum at 3 mg/kg, ip after 36 mins. The format is ADME, organism-based. Also noted: dose 3 mg/kg, route intraperitoneal. Conditions: gerbillinae, read-out: Drug uptake. The method in brief: (§1)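 Gerbils given IP doses as a solution in 100% PEG-400. Brain and serum sampled 36 min post-injection, covering the time from dosing to the end of the behavioral test. Values are means (n = 3) with SD.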

Data set [2] has as its target T1, 5-hydroxytryptamine receptor 1A (Homo sapiens, UniProt P08908).
T1 sequence (P08908 whole entry): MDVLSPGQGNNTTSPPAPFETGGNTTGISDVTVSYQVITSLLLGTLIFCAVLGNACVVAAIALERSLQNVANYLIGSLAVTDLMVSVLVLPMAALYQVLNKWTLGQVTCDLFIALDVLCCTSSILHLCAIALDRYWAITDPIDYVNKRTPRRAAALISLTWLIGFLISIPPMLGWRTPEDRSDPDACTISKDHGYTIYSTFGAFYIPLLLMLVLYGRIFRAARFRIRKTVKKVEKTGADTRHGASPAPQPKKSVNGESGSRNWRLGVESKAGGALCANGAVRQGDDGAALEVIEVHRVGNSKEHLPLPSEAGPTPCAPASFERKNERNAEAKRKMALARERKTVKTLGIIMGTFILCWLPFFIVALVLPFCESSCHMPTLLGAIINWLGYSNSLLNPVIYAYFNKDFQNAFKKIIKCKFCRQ
Kind of data set: Inhibition of 5HT1A receptor (unknown origin).

The nature of data set [3]: Ratio of drug level in brain to serum in gerbil at 0.1 mg/kg, ip after 36 mins. Format: ADME, organism-based. Also noted: dose 0.1 mg/kg, route intraperitoneal. Conditions: gerbillinae. In short, it runs like this:
(§2)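 Gerbils given single IP dose in 100% PEG-400 (0.1–30 mg/kg); brain and serum sampled 36 min post-dose, matching the interval from dosing to end of forced swim test. Drug concentrations (nM) measured in each matrix and brain-to-serum ratio calculated; mean of n = 3 with SD.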

The target in data set [4] is Histamine H2 receptor (Homo sapiens) (UniProt P25021). Kind of data set: Inhibition of histamine H2 receptor (unknown origin) at 10 uM. The method in brief: (§3)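 Screened at 10 µM in a commercial panel of over 70 receptors. Significance threshold set at ≥50% inhibition.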
Data set [5] is described as follows: Ratio of drug level in brain to serum in gerbil at 3 mg/kg, ip after 36 mins. Also noted: dose 3 mg/kg, route intraperitoneal. The format is ADME, organism-based. Conditions: gerbillinae. The method in brief: as §2
The target of data set [6] is Sodium-dependent dopamine transporter (Homo sapiens, UniProt Q01959). As to the kind of experiment: Inhibition of DAT (unknown origin).
The species named for data set [7] is Homo sapiens. As to the kind of experiment: Inhibition of Na+ channel (unknown origin) at 10 uM. In short, it runs like this:
as §3

The species entered for data set [8] is Homo sapiens. Kind of data set: Inhibition of Ca2+ channel (unknown origin) at 10 uM. In short, it runs like this:
as §3

Data set [9] in a line: Drug uptake in gerbil brain at 0.1 mg/kg, ip after 36 mins. Particulars: gerbillinae, read-out: Drug uptake. Format: ADME, organism-based. Also noted: dose 0.1 mg/kg, route intraperitoneal. In short, it runs like this:
as §1

Data set [10] in a line: Ratio of drug level in brain to serum in gerbil at 1 mg/kg, ip after 36 mins. The format is ADME, organism-based. More on the design: dose 1 mg/kg, route intraperitoneal. Conditions: gerbillinae. The method in brief: as §2

Structures are written as SMILES. Active and inactive are the calls of the source.

Sodium-dependent dopamine transporter, sequence (Q01959 whole entry): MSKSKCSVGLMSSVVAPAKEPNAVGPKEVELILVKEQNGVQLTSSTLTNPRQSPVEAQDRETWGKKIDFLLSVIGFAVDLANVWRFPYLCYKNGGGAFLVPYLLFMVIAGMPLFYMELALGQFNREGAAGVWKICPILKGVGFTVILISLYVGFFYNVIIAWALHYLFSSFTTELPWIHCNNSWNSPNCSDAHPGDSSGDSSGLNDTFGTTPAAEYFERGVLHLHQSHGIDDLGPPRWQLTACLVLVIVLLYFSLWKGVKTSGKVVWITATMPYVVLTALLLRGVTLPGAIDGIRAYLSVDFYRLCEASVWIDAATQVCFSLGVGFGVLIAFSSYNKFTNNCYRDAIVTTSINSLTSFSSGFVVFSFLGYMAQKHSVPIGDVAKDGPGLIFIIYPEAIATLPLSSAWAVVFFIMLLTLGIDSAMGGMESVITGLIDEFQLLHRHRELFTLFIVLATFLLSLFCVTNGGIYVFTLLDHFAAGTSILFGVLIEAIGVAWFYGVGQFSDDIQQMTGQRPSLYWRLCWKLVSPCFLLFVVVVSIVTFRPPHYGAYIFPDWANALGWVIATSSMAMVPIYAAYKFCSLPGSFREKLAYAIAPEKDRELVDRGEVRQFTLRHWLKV
Histamine H2 receptor (Homo sapiens), sequence (P25021 whole entry): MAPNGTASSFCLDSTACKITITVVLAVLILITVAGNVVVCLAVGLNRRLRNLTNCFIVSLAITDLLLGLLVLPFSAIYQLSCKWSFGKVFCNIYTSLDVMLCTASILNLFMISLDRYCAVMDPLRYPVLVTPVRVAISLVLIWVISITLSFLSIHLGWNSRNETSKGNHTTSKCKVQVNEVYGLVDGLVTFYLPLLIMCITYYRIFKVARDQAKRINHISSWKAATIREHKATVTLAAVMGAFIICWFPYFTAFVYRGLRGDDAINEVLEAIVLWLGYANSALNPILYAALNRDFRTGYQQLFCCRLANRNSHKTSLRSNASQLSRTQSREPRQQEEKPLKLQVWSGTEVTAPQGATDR

As a reminder, the IC50 is the concentration at which inhibition is half-maximal. High values mean weaker potency, low ones greater potency. For orientation: Kp means tissue or fluid exposure divided by exposure in the circulation. Consider `FC(F)(F)c1cc(COCC2(c3ccccc3)CCNCC2)cc(C(F)(F)F)c1`, for which, in the data set on Gerbillinae, the outcome was inactive. The concentration at 0.6 h in [1] worked out at 210 nM; in data set [9] it was 8.8 nM. For the same molecule, the IC50 in data set [2] and in data set [6] was over 1000 nM throughout. The Kp at 0.6 h in data set [3] amounted to 2.3; in [5], 4.2; in data set [10] it was 3.2. Also, the inhibition result (in data set [4]; in the data set listed under Homo sapiens [7]; in the data set listed under Homo sapiens [8]) was “Active” throughout.

The values above are taken from ChEMBL document CHEMBL2346641, “Discovery of disubstituted piperidines and homopiperidines as potent dual NK1 receptor antagonists-serotonin reuptake transporter inhibitors for the treatment of depression” (Bioorg Med Chem, 2013).
